According to PMC6644362 (ACS Omega, 2018):
Where “and” joins values, the source holds several entries; their conditions need not be identical. Equal values may be shown once.

Assays:
recombinant human TK2 [1] = molecular target: T1, recombinant human TK2 (Homo sapiens, UniProt O00142); assay: Isothermal titration calorimetry; assay type: binding
T1 sequence (O00142 56-265 limits assumed): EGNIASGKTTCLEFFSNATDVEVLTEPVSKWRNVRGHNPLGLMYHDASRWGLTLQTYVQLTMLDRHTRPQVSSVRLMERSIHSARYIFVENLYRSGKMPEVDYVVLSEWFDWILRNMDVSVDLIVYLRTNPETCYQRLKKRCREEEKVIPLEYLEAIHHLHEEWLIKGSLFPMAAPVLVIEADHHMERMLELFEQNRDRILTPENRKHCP
In short: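 Calorimetry at 25 °C used 40 μM TK2 (dTTP-bound or dTTP-free) dialysed into 10 mM Tris/HCl pH 7.9, 1 mM MgCl2. Ligands were in dialysis buffer at 1–3 mM syringe concentration, also ATPγS into enzyme–dT/dC complexes. There was one 2 μL control injection, then 24 × 8 μL injections at 500 s intervals. Blanks were ligand into buffer and buffer into enzyme. Best-fit model per ligand; Kd = 1/KB.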

[2] = molecular target: human recombinant dC kinase (dCK) (Homo sapiens, UniProt P27707); assay: ITC titration of ATPγS to dCK in the presence and absence of dC; assay type: binding
recombinant human TK2 [3] = molecular target: T1, recombinant human TK2; assay: Intrinsic tryptophan fluorescence; assay type: binding; details: for Kd / ΔFmax: mean ± SD; for fa (fractional accessibility) / Ka (quenching constant of the accessible fraction): modified Stern–Volmer equation; for fractional initial accessible fluorescence: summary of Table 2, dTTP-bound or dTTP-free TK2; for quenching of the fluorescence emission on addition of ligand: titrated to dTTP-bound or dTTP-free TK2, 0.5–4000 μM
TK2 = details: feedback inhibition, enzyme kinetic experiments; cited from earlier work
[4] = titrated to E–dC complex, 25 °C
[5] = titrated to E–dT complex, 25 °C
[6] = Kd (equilibrium binding constant), dTTP-bound TK2, one-site specific binding model
[7] = dTTP-bound TK2, 2 μM TK2, 21 °C
[8] = dTTP-bound TK2, one-site specific binding model
[9] = read-out: Kd (equilibrium binding constant), dTTP-bound TK2, one-site specific binding model
[10] = Kd (equilibrium binding constant), dTTP-free TK2, one-site specific binding model
[11] = dTTP-free TK2, one-site specific binding model

human recombinant dC kinase (dCK), sequence (P27707 whole entry): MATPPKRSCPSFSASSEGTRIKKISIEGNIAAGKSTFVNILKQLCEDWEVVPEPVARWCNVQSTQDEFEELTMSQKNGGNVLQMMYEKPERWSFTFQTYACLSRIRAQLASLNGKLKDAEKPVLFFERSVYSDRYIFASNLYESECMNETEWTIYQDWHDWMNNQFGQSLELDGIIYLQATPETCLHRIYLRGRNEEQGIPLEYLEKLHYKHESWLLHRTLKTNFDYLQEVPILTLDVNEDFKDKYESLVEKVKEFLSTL

SMILES	Kd (recombinant human TK2 [3]; [6]) [µM]	fa (fractional accessibility) (recombinant human TK2 [3]; [7])	ΔFmax (recombinant human TK2 [3]; [8])	fractional initial accessible fluorescence (recombinant human TK2 [3])	quenching of the fluorescence emission on addition of ligand (recombinant human TK2 [3])	Ka (quenching constant of the accessible fraction) (recombinant human TK2 [3]; [7]) [μM^–1]	Kd (recombinant human TK2 [3]; [9]) [µM]	Kd (recombinant human TK2 [3]; [10]) [µM]	fa (fractional accessibility) (recombinant human TK2 [3]; dTTP-free TK2, 21 °C)	ΔFmax (recombinant human TK2 [3]; [11])	other results
Nc1ncnc2c1ncn2[C@@H]1O[C@H](CO[P@](=O)(O)O[P@](=O)(O)O[P@@](=O)(O)S)[C@@H](O)[C@H]1O [ATPγS, adenosine 5′-(gamma-thio) triphosphate]	–	–	–	–	–	–	–	–	–	–	Kd (recombinant human TK2 [1]; Kd (dissociation constant), titrated to E–dC complex, 25 °C): 20 µM; Kd (recombinant human TK2 [1]; Kd (dissociation constant), titrated to E–dT complex, 25 °C): 0.93 µM; ΔG (Gibbs free energy) (recombinant human TK2 [1]; [4]): –0.18 ± 0.01 kcal/mol; ΔH (enthalpy changes) (recombinant human TK2 [1]; [4]): –7.5 ± 0.5 kcal/mol; ΔS (entropy changes) (recombinant human TK2 [1]; [4]): –24.9 cal/mol/deg; binding constant (recombinant human TK2 [1]; titrated to E–dT complex): 1.1 × 10^6 M^–1; ΔG (Gibbs free energy) (recombinant human TK2 [1]; [5]): –8.2 ± 0.1 kcal/mol; ΔH (enthalpy changes) (recombinant human TK2 [1]; [5]): –19.4 ± 0.8 kcal/mol; ΔS (entropy changes) (recombinant human TK2 [1]; [5]): –37.6 cal/mol/deg; ITC heat response / specific interaction (recombinant human TK2 [1]; titrated with either dTTP-bound or dTTP-free TK2): no heat response; binding to dCK alone (ITC) ([2]; absence of dC): does not bind; binding to the dCK–dC complex (ITC) ([2]; presence of dC): bind
Cc1cn([C@H]2C[C@H](N=[N+]=[N-])[C@@H](CO)O2)c(=O)[nH]c1=O [AZT, 3′-Azido-2′,3′-dideoxythymidine]	6.94 ± 2.78	0.38 ± 0.04	12.77 ± 1.34	20–40%	caused quenching	–	–	–	–	–	–
Nc1ccn([C@H]2C[C@H](O)[C@@H](CO)O2)c(=O)n1 [dC, deoxycytidine]	3.35 ± 0.81	0.29 ± 0.05	19.86 ± 0.94	20–40%	caused quenching	–	–	5.64 ± 1.2	0.40 ± 0.10	67.5 ± 2.9	ΔH (enthalpy changes) (recombinant human TK2 [1]; dTTP-bound enzyme, 25 °C): –23.4 ± 0.7 kcal/mol; ΔS (entropy changes) (recombinant human TK2 [1]; dTTP-bound enzyme, 25 °C): –7.9 cal/mol/deg
Nc1ccn([C@H]2C[C@H](O)[C@@H](COP(=O)(O)OP(=O)(O)OP(=O)(O)O)O2)c(=O)n1 [dCTP, deoxycytidine triphosphate]	–	–	–	–	–	–	–	–	–	–	ITC heat changes in the isothermogram (recombinant human TK2 [1]; dTTP-free enzyme): no heat changes
Cc1cn([C@H]2C[C@H](O)[C@@H](CO)O2)c(=O)[nH]c1=O [dT, thymidine]	3.26 ± 1.01	0.25 ± 0.01	21.95 ± 1.25	–	caused quenching	0.16	–	13.3 ± 1.2	0.17 ± 0.02	69.7 ± 3.1	binding constant, times higher than that of dC (recombinant human TK2 [1]; ITC): 5 times; binding constant, times higher than that of dTTP (recombinant human TK2 [1]; ITC): 65 times; binding affinity, times higher than that of dC (recombinant human TK2 [1]; ITC, dTTP-bound enzyme): 3 times; Kd (recombinant human TK2 [1]; Kd1 (high affinity), dTTP-bound enzyme, two-site binding model): 0.55 µM; ΔG (Gibbs free energy) (recombinant human TK2 [1]; dTTP-bound enzyme, 25 °C): –7.1 ± 0.2 kcal/mol; ΔH (enthalpy changes) (recombinant human TK2 [1]; dTTP-bound enzyme, 25 °C): –72.7 ± 0.2 kcal/mol; ΔS (entropy changes) (recombinant human TK2 [1]; dTTP-bound enzyme, 25 °C): –220 cal/mol/deg; Kd (recombinant human TK2 [1]; read-out: Kd2 (lower affinity), dTTP-bound enzyme, two-site binding model): 6.13 µM; fa, fraction of the initial fluorescence accessible (recombinant human TK2 [3]; dTTP-bound TK2, modified Stern–Volmer equation): 25%
Cc1cn([C@H]2C[C@H](O)[C@@H](COP(=O)(O)O)O2)c(=O)[nH]c1=O [dTMP, deoxythymidine monophosphate]	–	0.21 ± 0.02	16.74 ± 0.53	20–40%	caused quenching	0.79 ± 0.04	1.53 ± 0.28	–	–	–	–

Continued, in another order:

Kd (recombinant human TK2 [3]; [6]) [µM]	fa (fractional accessibility) (recombinant human TK2 [3]; [7])	ΔFmax (recombinant human TK2 [3]; [8])	fractional initial accessible fluorescence (recombinant human TK2 [3])	quenching of the fluorescence emission on addition of ligand (recombinant human TK2 [3])	Ka (quenching constant of the accessible fraction) (recombinant human TK2 [3]; [7]) [μM^–1]	Kd (recombinant human TK2 [3]; [9]) [µM]	Kd (recombinant human TK2 [3]; [10]) [µM]	fa (fractional accessibility) (recombinant human TK2 [3]; dTTP-free TK2, 21 °C)	ΔFmax (recombinant human TK2 [3]; [11])	SMILES	other results
–	0.24 ± 0.04	17.81 ± 0.99	20–40%	caused quenching	0.14 ± 0.02	6.17 ± 1.35	–	–	–	Cc1cn([C@H]2C[C@H](F)[C@@H](CO)O2)c(=O)[nH]c1=O [FLT, 3′-fluoro-2′,3′-dideoxythymidine]	–
–	0.21 ± 0.02	19.74 ± 1.18	20–40%	caused quenching	0.42 ± 0.03	4.42 ± 0.99	–	–	–	Nc1ccn([C@H]2C[C@H](O)[C@@H](COP(=O)(O)O)O2)c(=O)n1 [dCMP, deoxycytidine monophosphate]	–
–	–	–	20–40%	caused quenching	–	–	3.64 ± 1.02	0.22 ± 0.01	57.6 ± 2.9	Cc1cn([C@H]2C[C@H](O)[C@@H](CO[P@](=O)(O)O[P@@](=O)(O)OP(=O)(O)O)O2)c(=O)[nH]c1=O [dTTP, deoxythymidine triphosphate]	Kd (recombinant human TK2 [1]; Kd (dissociation constant), dTTP-free enzyme, 25 °C, Kd = 1/KB): 36 µM and 35.7 µM; binding constant (recombinant human TK2 [1]; dTTP-free TK2): 2.8 × 10^4 M^–1; ΔG (Gibbs free energy) (recombinant human TK2 [1]; dTTP-free enzyme, 25 °C): –6.0 ± 0.1 kcal/mol; ΔH (enthalpy changes) (recombinant human TK2 [1]; dTTP-free enzyme, 25 °C): 237.2 ± 0.2 kcal/mol; ΔS (entropy changes) (recombinant human TK2 [1]; dTTP-free enzyme, 25 °C): 816 cal/mol/deg; Ki (TK2): 2.5 µM and ~2.5 µM
